Most compounds without a hit are left out; they make up all but 1.9% or so of the library.
UHRF1 binding: UHRF1 methylated DNA binding inhibitors, primary screen, counter-screen for MBD2 inhibitor project, biochemical, TR-FRET, human UHRF1, single concentration. E3 ubiquitin-protein ligase UHRF1 (Homo sapiens), Q96T88. UHRF1 binding to methylated oligo. inhibition, % at 4.4 µM. 0.75% of 370,000 active. AID 687016, 2013;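 also: UHRF1 SRA domain binding a hemimethylated CpG hairpin DNA probe; 0% = median of test compound wells and 100% = reference inhibitor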
MBD2 DNA inh: inhibitors of MBD2 binding to methylated DNA, primary screen, biochemical, TR-FRET, DNA-binding domain, human; Methyl-CpG-binding domain protein 2 (Homo sapiens), Q9UBB5; MBD2 binding to methylated oligonucleotide; inhibition, % at 4.4 µM; 0.31% of 370,000 active; in the data active = inhibition above about 13%
Target sequence (Q9UBB5 whole entry, looked up, the tested form may be a part): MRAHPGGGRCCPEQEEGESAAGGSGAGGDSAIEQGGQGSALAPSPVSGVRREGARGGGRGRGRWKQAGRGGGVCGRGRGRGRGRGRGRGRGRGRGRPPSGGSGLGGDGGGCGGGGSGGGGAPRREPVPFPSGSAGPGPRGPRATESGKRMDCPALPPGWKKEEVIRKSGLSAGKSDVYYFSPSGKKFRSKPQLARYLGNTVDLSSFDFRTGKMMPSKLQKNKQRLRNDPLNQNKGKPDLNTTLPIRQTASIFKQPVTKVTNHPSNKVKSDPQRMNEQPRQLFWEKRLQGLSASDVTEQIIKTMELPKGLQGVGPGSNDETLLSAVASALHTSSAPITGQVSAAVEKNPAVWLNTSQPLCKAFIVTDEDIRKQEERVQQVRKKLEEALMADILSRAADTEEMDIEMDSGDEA
TDP2 absorb: human TDP2 enzyme inhibitors, primary screen, biochemical, epi absorbance, recombinant enzyme. Tyrosyl-DNA phosphodiesterase 2 (Homo sapiens), O95551. T5PNP hydrolysis, p-nitrophenol absorbance 415 nm. inhibition, % at 12.8 µM. 0.34% of 370,000 active. AID 720702, 2013;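 active = inhibition above the mean of all tested compounds plus 3 SD, set per campaign, cut at about 25% in these data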;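 also: 0% = DMSO with enzyme and 100% = buffer with substrate but no TDP2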
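Incubation: 2 h at 37 °C; Test system: recombinant human TDP2; Quantity: enzyme 120 nM; Read-out basis: percent inhibition; Medium: 50 mM Tris-HCl pH 7.5 with Mg2+, KCl, DTT, BSA; Repeats: single replicate; Compound: 12.8 µM single point, 1% DMSO; Signal: epi absorbance; Reagent: 5 mM T5PNP chromogenic substrate; Benchmarks: no-enzyme high, DMSO-plus-enzyme low.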
LEDGF integ inh: blockers of LEDGF/p75-dependent integrase strand transfer – biochemical, TR-FRET, high throughput, primary screen; 0.64% of 370,000 active; HIV-1 integrase (with human LEDGF/p75); TR-FRET IN-LEDGF/p75 DNA integration, Eu/Cy5; inhibition, % at 3.7 µM; AID 743269, 2014;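 active = inhibition above the screen-wide mean plus 3 SD, cut at about 13% in these data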;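 also: signal is the Cy5 over europium emission ratio at 671 and 618 nm; 0% = plate median of compound wells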
Rin1 Abl inh: inhibitors of Rin1-Abl protein binding, primary screen, biochemical, TR-FRET; Tyrosine-protein kinase ABL1 (Homo sapiens) + Ras and Rab interactor 1 (Homo sapiens), …; inhibition, % at 7.35 µM; 0.4% of 360,000 active; AID 588664, 2011; in the data active = inhibition above about 5%, passing the limit was not always enough
UHRF1 ctr MBD2: UHRF1 methylated DNA binding inhibitors, counter-screen for MBD2 inhibitor project, biochemical, TR-FRET, human UHRF1; shares compounds with MBD2 DNA inh; UHRF1 binding to methylated oligonucleotide; inhibition, % at 4.4 µM; 25% of 1,000 active;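 also: UHRF1 SRA domain binding a labeled hemimethylated CpG hairpin DNA; 0% = vehicle only and 100% = reference inhibitor with vehicle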
MBD2 DBD conf: inhibitors of MBD2 binding to methylated DNA, confirmation, biochemical, TR-FRET, DNA-binding domain, human; inhibition, % at 4.4 µM; AID 720531, 2013; 26% of 1,000 active; TR-FRET MBD2-DBD binding to methylated oligonucleotide; shares compounds with MBD2 DNA inh; in the data active = inhibition above about 14%
TDP2 inh conf: human TDP2 enzyme inhibitors, retest, confirmation, biochemical, epi absorbance, recombinant enzyme; shares compounds with TDP2 absorb; absorbance read-out; inhibition, % at 12.8 µM; 22% of 1,100 active; AID 743263, 2014; in the data active = inhibition above about 25%;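 also: 0% = vehicle with enzyme and 100% = no enzyme buffer only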
IN multimer act: HIV-1 IN multimer formation enhancers, counter-screen for LEDGF/p75 integration inhibitor project, biochemical, TR-FRET; 17% of 2,000 active; AID 1053131, 2014; shares compounds with LEDGF integ inh; activation, % at 7.7 µM; TR-FRET HIV-1 integrase multimerization; in the data active = activation above about 8.9%
TR-FRET interf: TR-FRET optical interference artefacts, confirmation, artefact control for LEDGF/p75-dependent integration inhibitor project, biochemical, HIV-1 IN multimerization | shares compounds with LEDGF integ inh | TR-FRET optical interference counterscreen | inhibition, % at 7.7 µM | 2,000 tested, under 10 active | AID 1053135, 2014;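 active = inhibition above the mean over all tested compounds plus 3 SD, which no compound reached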;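 also: 0% = integrase with antibodies and DMSO and 100% = antibodies without integrase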
IN-LEDGF confirm: inhibitors of HIV-1 IN-LEDGF/p75 DNA integration, confirmation, biochemical, TR-FRET | TR-FRET LEDGF/p75-dependent HIV-1 integration | 36% of 2,000 active | shares compounds with LEDGF integ inh | inhibition, % at 3.7 µM | AID 1053136, 2014; in the data active = inhibition above about 14%
* hit, by the source's call; . = no result shown. Rule as the data show it, unless noted: active = inhibition above about 21%; inactive = the rest.

SMILES | UHRF1 binding | MBD2 DNA inh | TDP2 absorb | LEDGF integ inh | Rin1 Abl inh | UHRF1 ctr MBD2 | MBD2 DBD conf | TDP2 inh conf | others
O=C1C(=O)c2ccccc2-c2ccccc21 | -10.1 | 10.9 | 68.0* | -54.2 | 5.9 | . | . | 90.0*
COc1cc2c(cc1OC)-c1c(OC)c(OC)cc3c1[C@H](C2)N(C)CC3 | 41.0* | 20.1* | 73.9* | 26.4* | -3.0 | 18.3 | 9.5 | 55.9* | IN multimer act=2.1;TR-FRET interf=-7.7;IN-LEDGF confirm=25.1*
O=C1NC(=O)C(Sc2ccccc2[N+](=O)[O-])C(=O)N1 | -1.3 | -2.0 | 50.9* | 3.7 | 3.8 | . | . | 32.8*
CC[C@@H](CO)C1CC2NC3CC4(c5ccccc5N(C)[C@@H]24)C(O)C31 (some centres not stated) | 2.4 | 4.1 | -9.3 | 1.5 | 1.8 | . | . | .
CC(C)CCNC(=O)c1c(N)n(Cc2ccc3c(c2)OCO3)c2nc3ccccc3nc12 | 2.5 | -7.3 | 45.1* | 4.8 | -0.1 | . | . | -5.8
Cc1nn(-c2ccccc2)c(Cl)c1C1C(C#N)=C(N)Oc2c1c(=O)oc1ccccc21 (configuration not stated) | -1.1 | -6.2 | 1.7 | 1.2 | 2.8 | . | . | .
COCCCn1c(N)c(C(=O)OCCOC)c2nc3ccccc3nc21 | 5.3 | -0.5 | 50.2* | 27.8* | 0.1 | . | . | 11.2 | IN multimer act=7.8;TR-FRET interf=-29.4;IN-LEDGF confirm=1.1
O=c1c2ccccc2nc(-c2ccccc2)n1-c1cccnc1 | 0.5 | 3.1 | -14.3 | -0.4 | -0.3 | . | . | .
O=C1NC(=O)N(CCc2ccc(F)cc2)C(=O)/C1=C\C=C\c1ccccc1 | 0.1 | -5.9 | -6.2 | 2.6 | 1.7 | . | . | .
CCCNC1=C(C)C(=O)C2=C(C1=O)C(COC(N)=O)[C@]1(OC)C3NC3CN21 (some centres not stated) | 59.5* | 17.6* | -1.5 | 53.3* | -0.6 | 2.1 | 0.5 | . | IN multimer act=18.8*;TR-FRET interf=-67.1;IN-LEDGF confirm=63.0*
CC(C)CNC(=O)c1c(N)n(Cc2ccco2)c2nc3ccccc3nc12 | -0.1 | -4.6 | -2.1 | 5.8 | -1.8 | . | . | .
Cc1ccc(S(=O)(=O)N(C)N=O)cc1 | -1.0 | 4.2 | 9.7 | 2.5 | -2.9 | . | . | .
COc1ccc(C(=O)C2CCCN(Cc3ccc(F)cc3F)C2)cc1F (configuration not stated) | -2.2 | 4.0 | 19.1 | -1.8 | -0.9 | . | . | .
O=c1cc(C2CCNCC2)[nH][nH]1 | 13.2 | 7.2 | 55.9* | 19.3* | -1.5 | . | . | 5.1 | IN multimer act=-2.5;TR-FRET interf=9.1;IN-LEDGF confirm=-6.1
O=C1NC(=O)N(Cc2ccco2)C(=O)/C1=C/C=C/c1ccco1 | 99.7* | 74.2* | 1.5 | 92.1* | 1.9 | 55.3* | 29.6* | . | IN multimer act=6.8;TR-FRET interf=-24.3;IN-LEDGF confirm=55.8*
O=[N+]([O-])c1ccc(N(CCO)CCO)c2c1no[n+]2[O-] | -22.7 | -27.4 | 8.0 | 10.1 | -47.6 | . | . | .
COc1ccc(-c2n(-c3ccccn3)c3ccccc3[n+]2-c2ccccn2)cc1 | 30.7* | 46.5* | -8.3 | 0.6 | 4.1 | 74.2* | 88.4* | .
Nc1c(C(=O)NCC2CCCO2)c2nc3ccccc3nc2n1Cc1ccco1 (configuration not stated) | -1.4 | 16.7* | -6.3 | -0.1 | -1.9 | 2.9 | -1.5 | .
CNc1ccc2nc3ccccc3[n+](C)c2c1 | -14.8 | 14.6* | 45.7* | 9.4 | -31.1 | 18.8 | 19.5* | 32.4*
CC(C)OCCCNC(=O)c1c(N)n(Cc2cccs2)c2nc3ccccc3nc12 | -6.2 | -4.9 | -14.2 | -0.9 | 3.7 | . | . | .
COC1CCCCC1NCCc1ccccc1 (configuration not stated) | -0.6 | -1.0 | 25.9* | -2.7 | 4.0 | . | . | -2.2
COc1cc(/C=C2\C(=O)NC(=O)N(c3ccccc3)C2=O)c([N+](=O)[O-])cc1OC | -9.3 | 0.6 | 24.9* | 3.9 | -3.2 | . | . | 9.2
NC(=O)c1ccc(N=Cc2c(O)n(Cc3ccco3)c(=O)[nH]c2=O)cc1 | 59.8* | 23.1* | 11.3 | 56.5* | 1.8 | 18.1 | 22.1* | . | IN multimer act=11.9*;TR-FRET interf=-59.9;IN-LEDGF confirm=50.5*
Cc1cc(/C=C2\C(=O)NC(=O)N(Cc3ccccc3)C2=O)c(C)n1-c1ccc(Cl)c(C(=O)O)c1 | 92.4* | 36.6* | 10.1 | 43.3* | 0.6 | 71.7* | 29.2* | . | IN multimer act=4.9;TR-FRET interf=-24.7;IN-LEDGF confirm=44.0*
CCOC(=O)C(=CNc1ccc(C(O)(C(=O)OCC)C(F)(F)F)cc1C)C(=O)OCC (configuration not stated) | 0.5 | -2.1 | -10.2 | -0.6 | -0.8 | . | . | .
CC1=CC2OC3CC4OC(=O)C=CC=CC(C(C)O)OCC(O)C5(C)OC5C(=O)OCC2(CC1O)C4(C)C31CO1 (configuration not stated) | -0.6 | 0.3 | -2.1 | -4.2 | 0.1 | . | . | .
Cc1cccc(C)c1-n1nnnc1C(c1cccc2ccccc12)N1CCC2(CC1)C(=O)NCN2c1ccccc1 (configuration not stated) | 1.2 | -1.6 | -6.6 | 2.8 | 4.7 | . | . | .
[Cl][Pt+2][Cl].[NH-]C1CCCCC1[NH-] (configuration not stated) | -1.9 | 3.3 | 5.4 | 0.4 | -6.5 | . | . | .

High-throughput results (PubChem BioAssay)
